Data from ChEMBL document CHEMBL4251654, “Structure-based design of human immuno- and constitutive proteasomes inhibitors” (Eur J Med Chem, 2018).
Activity calls are given as the source filed them. No cut-off for these calls is given here.

Key:
[1] = molecular target: T1, Proteasome component C5 (Homo sapiens) (UniProt P20618); experiment: Inhibition of human 20S constitutive proteasome beta-1 at 50 uM using Z-LLE-betaNA as substrate incubated for 15 mins measured for 45 mins by fluorescence assay relative to control
T1 sequence (whole entry): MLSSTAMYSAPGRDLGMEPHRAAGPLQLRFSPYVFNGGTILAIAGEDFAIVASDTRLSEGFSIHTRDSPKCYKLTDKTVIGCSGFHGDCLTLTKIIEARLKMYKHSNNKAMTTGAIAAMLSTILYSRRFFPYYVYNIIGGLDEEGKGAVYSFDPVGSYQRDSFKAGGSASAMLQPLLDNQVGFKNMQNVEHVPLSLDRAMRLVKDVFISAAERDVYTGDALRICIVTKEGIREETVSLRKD
Procedure, shortened: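 Human 20S constitutive proteasome, 0.3 nM, was preincubated 15 min with compound (0.001-50 μM) in pH 8 Tris-HCl 20 mM, 10% glycerol, 0.01% SDS, 2% DMSO. Z-LLE-βNA at 50 μM was added. βNA fluorescence (ex 340/em 404 nm) was monitored 45 min at 37 °C against an untreated control.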

[2] = molecular target: T2, Proteasome Macropain subunit MB1 (Homo sapiens, UniProt P28074); experiment: Inhibition of human 20S constitutive proteasome beta-5 using Suc-LLVY-AMC as substrate incubated for 15 mins measured for 45 mins by fluorescence assay
T2 sequence (P28074 whole entry): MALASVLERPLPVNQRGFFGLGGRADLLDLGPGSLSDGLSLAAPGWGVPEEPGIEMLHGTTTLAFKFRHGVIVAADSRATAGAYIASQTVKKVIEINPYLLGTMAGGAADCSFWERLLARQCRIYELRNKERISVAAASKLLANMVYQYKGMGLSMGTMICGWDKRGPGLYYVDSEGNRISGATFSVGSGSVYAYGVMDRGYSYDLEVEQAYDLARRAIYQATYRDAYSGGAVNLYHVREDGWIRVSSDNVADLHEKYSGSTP
Procedure, shortened: (§1)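 Human 20S cCP or iCP (0.3 nM) was exposed to compound (0.001-50 μM) for 15 min in pH 8 buffer of 20 mM Tris-HCl, 10% glycerol, 0.01% SDS, 2% DMSO. Suc-LLVY-AMC at 20 μM followed. Fluorescence (ex 360/em 460 nm) was read 45 min at 37 °C versus untreated enzyme.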

[3] = molecular target: T3, Proteasome subunit beta type-9 (Homo sapiens) (UniProt P28065); experiment: Inhibition of human 20S immunoproteasome beta-1 at 50 uM using Ac-PAL-AMC as substrate incubated for 15 mins measured for 45 mins by fluorescence assay relative to control
T3 sequence (whole entry): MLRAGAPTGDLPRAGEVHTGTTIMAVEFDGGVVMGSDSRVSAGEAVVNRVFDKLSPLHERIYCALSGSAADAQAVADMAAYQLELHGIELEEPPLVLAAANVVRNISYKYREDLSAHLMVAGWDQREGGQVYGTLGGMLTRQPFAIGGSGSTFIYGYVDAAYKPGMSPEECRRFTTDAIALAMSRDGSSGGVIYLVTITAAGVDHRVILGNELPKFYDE
Procedure, shortened: (§2)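 Human 20S immunoproteasome (0.3 nM) was given 15 min with compound (0.001-50 μM) in pH 8 buffer of 20 mM Tris-HCl, 10% glycerol, 0.01% SDS, 2% DMSO. Ac-PAL-AMC at 50 μM was the substrate. Fluorescence (ex 360/em 460 nm) was followed 45 min at 37 °C relative to control.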

[4] = molecular target: T4, Proteasome subunit beta type-10 (Homo sapiens) (UniProt P40306); experiment: Inhibition of human 20S immunoproteasome beta-2 at 50 uM using BocLRR-AMC as substrate incubated for 15 mins measured for 45 mins by fluorescence assay relative to control
T4 sequence (whole entry): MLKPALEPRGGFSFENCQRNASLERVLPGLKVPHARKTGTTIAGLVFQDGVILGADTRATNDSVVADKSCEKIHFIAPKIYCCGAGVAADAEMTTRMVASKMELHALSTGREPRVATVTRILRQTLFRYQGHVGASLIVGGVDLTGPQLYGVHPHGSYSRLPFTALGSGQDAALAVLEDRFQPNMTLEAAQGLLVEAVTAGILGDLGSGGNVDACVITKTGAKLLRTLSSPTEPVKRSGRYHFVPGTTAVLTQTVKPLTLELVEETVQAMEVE

[5] = molecular target: T5, Proteasome subunit beta type-8 (Homo sapiens) (UniProt P28062); experiment: Inhibition of human 20S immunoproteasome beta-5 at 50 uM using Suc-LLVY-AMC as substrate incubated for 15 mins measured for 45 mins by fluorescence assay relative to control; procedure, shortened: as §1
T5 sequence (whole entry): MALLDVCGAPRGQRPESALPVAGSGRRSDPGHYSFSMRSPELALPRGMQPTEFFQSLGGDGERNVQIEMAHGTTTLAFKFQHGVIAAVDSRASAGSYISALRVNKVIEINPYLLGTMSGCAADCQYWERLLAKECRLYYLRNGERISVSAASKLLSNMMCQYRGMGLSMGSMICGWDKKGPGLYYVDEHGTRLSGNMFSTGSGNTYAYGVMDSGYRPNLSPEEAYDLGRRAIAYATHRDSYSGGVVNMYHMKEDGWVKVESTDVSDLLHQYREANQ

[6] = molecular target: Proteasome Macropain subunit (Homo sapiens) (UniProt P49721); experiment: Inhibition of human 20S constitutive proteasome beta-2 at 50 uM using BocLRR-AMC as substrate incubated for 15 mins measured for 45 mins by fluorescence assay relative to control
Procedure, shortened: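 Purified human 20S proteasome (cCP or iCP), 0.3 nM, preincubated 15 min with compound (0.001-50 μM) in pH 8 buffer of 20 mM Tris-HCl, 10% glycerol, 0.005% Triton X-100, 2% DMSO. Then Boc-LRR-AMC at 50 μM was added. AMC fluorescence (ex 360/em 460 nm) was followed 45 min at 37 °C. Activity is relative to an untreated control.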

[7] = molecular target: T6, Proteasome subunit beta type-9 (Homo sapiens, UniProt P28065); experiment: Inhibition of human 20S immunoproteasome beta-1 using Ac-PAL-AMC as substrate incubated for 15 mins measured for 45 mins by fluorescence assay; procedure, shortened: as §2
T6 sequence (P28065 whole entry): T3 sequence (whole entry)

[8] = molecular target: T7, Proteasome subunit beta type-8 (Homo sapiens, UniProt P28062); experiment: Inhibition of human 20S immunoproteasome beta-5 using Suc-LLVY-AMC as substrate incubated for 15 mins measured for 45 mins by fluorescence assay; procedure, shortened: as §1
T7 sequence (P28062 whole entry): T5 sequence (whole entry)

[9] = molecular target: T8, Proteasome Macropain subunit MB1 (Homo sapiens) (UniProt P28074); experiment: Inhibition of human 20S constitutive proteasome beta-5 at 50 uM using Suc-LLVY-AMC as substrate incubated for 15 mins measured for 45 mins by fluorescence assay relative to control; procedure, shortened: as §1
T8 sequence (whole entry): T2 sequence (P28074 whole entry)

[10] = molecular target: T9, Proteasome subunit beta type-10 (Homo sapiens, UniProt P40306); experiment: Inhibition of human 20S immunoproteasome beta-2 using BocLRR-AMC as substrate incubated for 15 mins measured for 45 mins by fluorescence assay
T9 sequence (P40306 whole entry): T4 sequence (whole entry)

Proteasome Macropain subunit (Homo sapiens), sequence (P49721 whole entry): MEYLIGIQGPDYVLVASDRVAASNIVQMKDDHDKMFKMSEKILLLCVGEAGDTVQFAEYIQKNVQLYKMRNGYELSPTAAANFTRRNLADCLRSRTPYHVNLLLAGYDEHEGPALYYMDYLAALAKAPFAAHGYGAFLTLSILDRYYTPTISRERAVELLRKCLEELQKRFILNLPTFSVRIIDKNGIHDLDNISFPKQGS

Row | SMILES | inhibition [1] | IC50 [2] | inhibition [3] | inhibition [4] | inhibition [5] | inhibition [6] | IC50 [7] | IC50 [8] | inhibition [9] | IC50 [10]
1 | C[C@H](NC(=O)[C@H](Cc1ccc(OCc2ccccc2)cc1)NC(=O)OC(C)(C)C)C(=O)N[C@@H](C[C@@]1(O)C(=O)N(C)c2ccccc21)C(=O)NCc1ccccc1 | > 85% | 6.8 µM | > 85% | 18% | > 85% | 56% | 8.9 µM | 6.1 µM | > 85% | –
2 | C[C@H](NC(=O)[C@H](Cc1ccc(OCc2ccccc2)cc1)NC(=O)OC(C)(C)C)C(=O)N[C@@H](C[C@]1(O)C(=O)N(C)c2ccccc21)C(=O)NCc1ccccc1 | > 85% | 5.1 µM | > 85% | 27% | > 85% | 19% | 10.3 µM | 3.93 µM | > 85% | –
3 | C[C@H](NC(=O)[C@H](Cc1ccc(OCc2ccccc2)cc1)NC(=O)OC(C)(C)C)C(=O)N[C@@H](C[C@]1(O)C(=O)Nc2ccccc21)C(=O)NC(c1ccccc1)c1ccccc1 | > 85% | 1.74 µM | > 85% | inactive | > 85% | 30% | 4 µM | 2.7 µM | > 85% | –
4 | C[C@H](NC(=O)[C@H](Cc1ccc(OCc2ccccc2)cc1)NC(=O)OC(C)(C)C)C(=O)N[C@@H](C[C@]1(O)C(=O)Nc2ccccc21)C(=O)NCC(C)(C)C | > 85% | 11.3 µM | > 85% | > 85% | > 85% | > 85% | 21 µM | 12.6 µM | > 85% | 30 µM
5 | C[C@H](NC(=O)[C@H](Cc1ccc(OCc2ccccc2)cc1)NC(=O)OC(C)(C)C)C(=O)N[C@@H](C[C@]1(O)C(=O)Nc2ccccc21)C(=O)NCC1CCCCC1 | > 85% | 4.3 µM | > 85% | > 85% | > 85% | > 85% | 4.8 µM | 5.2 µM | > 85% | 16 µM
6 | C[C@H](NC(=O)[C@H](Cc1ccc(OCc2ccccc2)cc1)NC(=O)OC(C)(C)C)C(=O)N[C@@H](C[C@]1(O)C(=O)Nc2ccccc21)C(=O)NCCC1CCCCC1 | > 85% | 2.8 µM | > 85% | 19% | > 85% | 36% | 3.5 µM | 2.7 µM | > 85% | –
7 | COC(=O)CCNC(=O)[C@H](C[C@]1(O)C(=O)Nc2ccccc21)NC(=O)[C@H](C)NC(=O)[C@H](Cc1ccc(OCc2ccccc2)cc1)NC(=O)OC(C)(C)C | 15% | 64 µM | 17% | > 85% | 31% | 14% | – | – | > 85% | 106 µM

Further lines, results first:

Row | inhibition [1] | IC50 [2] | inhibition [3] | inhibition [4] | inhibition [5] | inhibition [6] | IC50 [7] | IC50 [8] | inhibition [9] | IC50 [10] | SMILES
8 | > 85% | 6 µM | > 85% | 26% | > 85% | 45% | 7.31 µM | 6.5 µM | > 85% | – | C[C@H](NC(=O)[C@H](Cc1ccc(OCc2ccccc2)cc1)NC(=O)OC(C)(C)C)C(=O)N[C@@H](C[C@]1(O)C(=O)Nc2ccccc21)C(=O)NCCc1ccccc1
9 | 19% | – | 17% | > 85% | 14% | > 85% | – | – | 18% | 22 µM | C[C@H](NC(=O)[C@H](Cc1ccc(OCc2ccccc2)cc1)NC(=O)OC(C)(C)C)C(=O)N[C@@H](C[C@]1(O)C(=O)Nc2ccccc21)C(=O)NCCC(=O)O
10 | 20% | 0.88 µM | > 85% | inactive | > 85% | inactive | 24.6 µM | 0.572 µM | > 85% | – | C[C@H](O)[C@@H](NC(=O)OCc1ccccc1)C(=O)N[C@@H](C[C@]1(O)C(=O)Nc2ccccc21)C(=O)NCc1ccccc1
11 | > 85% | 9.2 µM | > 85% | > 85% | > 85% | > 85% | 12.5 µM | 13.2 µM | > 85% | 21.4 µM | C[C@@H](NC(=O)[C@H](Cc1ccc(OCc2ccccc2)cc1)NC(=O)OC(C)(C)C)C(=O)N[C@@H](C[C@]1(O)C(=O)Nc2ccccc21)C(=O)NCc1ccccc1
12 | inactive | 0.36 µM | inactive | inactive | > 85% | inactive | – | 0.42 µM | > 85% | – | NC(=O)C[C@H](NC(=O)OCc1ccccc1)C(=O)N[C@@H](C[C@]1(O)C(=O)Nc2ccccc21)C(=O)NCc1ccccc1
13 | > 85% | 2.9 µM | > 85% | > 85% | > 85% | > 85% | 4.3 µM | 3.8 µM | > 85% | 0.82 µM | NCCCC[C@H](NC(=O)[C@@H](N)Cc1ccc(OCc2ccccc2)cc1)C(=O)N[C@@H](C[C@]1(O)C(=O)Nc2ccccc21)C(=O)NCc1ccccc1
14 | inactive | 5.1 µM | > 85% | inactive | > 85% | inactive | 45 µM | 3.96 µM | > 85% | – | C[C@H](NC(=O)OCc1ccccc1)C(=O)N[C@@H](C[C@]1(O)C(=O)Nc2ccccc21)C(=O)NCc1ccccc1
